Assay results taken from ChEMBL document CHEMBL4014343 (J Med Chem, 2017).
Active and inactive are the calls of the source. No cut-off for these calls is given here.

Assays:
[1] = target: Glycogen synthase kinase-3 beta (Homo sapiens, UniProt P49841); assay: Inhibition of human N-terminal GST/His6-tagged GSK3beta (M1 to T420 residues) expressed in baculovirus infected sf9 cells at 1 uM using RBER-IRStide as substrate by filter binding assay
Method in brief: (§1)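 Single-point profiling at 1 μM in a 22-kinase panel, performed externally by ProQinase; activity read as residual percent of control.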

[2] = target: Cyclin-dependent kinase 1/cyclin B1 (Homo sapiens) (UniProt P06493+P14635); assay: Inhibition of recombinant human N-terminal GST/His6-tagged CDK1 (M1 to M297 residues)/Cyclin B1 (M1 to V433 residues) expressed in sf9 cells at 1 uM using RB-CTF as substrate by filter binding assay; method in brief: as §1
[3] = target: CDK2/Cyclin A2 (Homo sapiens) (UniProt P24941+P20248); assay: Inhibition of recombinant human N-terminal GST-tagged CDK2 (M1 to L298 residues)/Cyclin A2 (M1 to L432 residues) expressed in baculovirus infected sf9 cells at 1 uM using Histone H1 as substrate by filter binding assay; method in brief: as §1
[4] = target: Cyclin-dependent kinase 2/cyclin E1 (Homo sapiens) (UniProt P24864+P24941); assay: Inhibition of recombinant human N-terminal GST-tagged CDK2 (M1 to L298 residues)/Cyclin E1 (M1 to A395 residues) expressed in sf9 cells at 1 uM using RB-CTF as substrate by filter binding assay; method in brief: as §1
[5] = target: Cyclin-dependent kinase 4/cyclin D1 (Homo sapiens) (UniProt P11802+P24385); assay: Inhibition of recombinant human N-terminal GST-tagged CDK4 (S4 to E303 residues)/Cyclin D1 (Q4 to I295 residues) expressed in sf9 cells at 1 uM using RB-CTF as substrate by filter binding assay; method in brief: as §1
[6] = target: Cyclin-dependent kinase 5/CDK5 activator 1 (Homo sapiens) (UniProt Q00535+Q15078); assay: Inhibition of recombinant human N-terminal GST-tagged CDK5 (M1 to P292 residues)/p35NCK (M1 to R307 residues) expressed in baculovirus infected sf9 cells at 1 uM using RB-CTF as substrate by filter binding assay; method in brief: as §1
[7] = target: T1, Insulin-like growth factor 1 receptor (Homo sapiens, UniProt P08069); assay: Inhibition of recombinant human N-terminal GST/His6-tagged IGF1R (M954 to C1367 residues) expressed in sf9 cells assessed as residual activity at 1 uM using Poly(Glu,Tyr)4:1 as substrate by filter binding assay relative to control; method in brief: as §1
[8] = target: T2, Aurora kinase A (Homo sapiens) (UniProt O14965); assay: Inhibition of human N-terminal GST/His6-tagged Aurora A (M1 to S403 residues) expressed in baculovirus infected sf9 cells at 1 uM using tetra(LRRLSLG) as substrate by filter binding assay; method in brief: as §1
T2 sequence (whole entry): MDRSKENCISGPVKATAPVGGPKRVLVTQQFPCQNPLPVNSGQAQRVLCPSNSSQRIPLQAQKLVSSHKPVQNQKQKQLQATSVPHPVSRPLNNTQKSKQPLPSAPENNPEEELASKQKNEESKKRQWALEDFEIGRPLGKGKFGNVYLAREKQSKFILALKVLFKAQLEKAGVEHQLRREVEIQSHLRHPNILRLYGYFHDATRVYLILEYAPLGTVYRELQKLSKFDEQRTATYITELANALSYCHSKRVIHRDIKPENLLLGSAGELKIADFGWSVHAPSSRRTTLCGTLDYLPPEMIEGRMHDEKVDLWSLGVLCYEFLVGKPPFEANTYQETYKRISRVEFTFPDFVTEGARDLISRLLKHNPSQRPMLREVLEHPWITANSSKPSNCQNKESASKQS

[9] = target: Serine/threonine-protein kinase Chk2 (Homo sapiens) (UniProt O96017); assay: Inhibition of CHK2 (unknown origin) at 1 uM; method in brief: as §1
[10] = target: T1, Insulin-like growth factor 1 receptor; assay: Inhibition of IGF1R phosphorylation at Tyr1161 residue in human MCF7 cells at 0.5 uM after 1 hr by immunoblot analysis; type: cell-based
Method in brief: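 MCF7 (DMEM/10% FBS, 24 h) treated with increasing concentrations for 1 h; 40 μg lysate on 10% SDS-PAGE, probed with p-IGF-1R (Y1161) antibody 1:1000 overnight at 4 °C; β-actin loading control, PI3K inhibitor positive control.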

[11] = target: T1, Insulin-like growth factor 1 receptor; assay: Inhibition of IGF1R in human MDA-MB-231 cells assessed as reduction in Akt phosphorylation at Ser473 residue after 24 hrs by immunoblot analysis; type: cell-based
Method in brief: (§2)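 Cells in their medium with 10% FBS exposed to rising concentrations for 24 h; whole-cell lysates immunoblotted for p-Akt (S473) and total Akt; PI3K inhibitor at 10 μM as positive control.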

[12] = target: T1, Insulin-like growth factor 1 receptor; assay: Inhibition of IGF1R in human PANC1 cells assessed as reduction in Akt phosphorylation at Ser473 residue after 24 hrs by immunoblot analysis; type: cell-based; method in brief: as §2
[13] = system: MCF7; assay: Induction of apoptosis in human MCF7 cells assessed as PARP cleavage after 6 hrs by immunoblot analysis; type: functional, cell-based
Method in brief: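 MCF7 in DMEM/10% FBS for 24 h, then treated 6 h; 0.1% DMSO as non-treated, Src inhibitor (10 μM) as positive control. Lysates (40 μg protein) on 10% SDS-PAGE, immunoblotted for PARP cleavage with ECL detection; β-actin loading control.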

[14] = system: CCRF-CEM; assay: Growth inhibition of human CCRF-CEM cells incubated for 48 hrs by sulforhodamine B assay; type: functional, cell-based
[15] = system: K562; assay: Growth inhibition of human K562 cells incubated for 48 hrs by sulforhodamine B assay; type: functional, cell-based
[16] = system: SR; assay: Growth inhibition of human SR cells incubated for 48 hrs by sulforhodamine B assay; type: functional, cell-based
Method in brief: (§3)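 NCI-60 panel growth inhibition, run by the U.S. National Cancer Institute; GI50 values are means of two test series.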

[17] = system: A549; assay: Growth inhibition of human A549/ATCC cells incubated for 48 hrs by sulforhodamine B assay; type: functional, cell-based
[18] = system: EKVX; assay: Growth inhibition of human EKVX cells incubated for 48 hrs by sulforhodamine B assay; type: functional, cell-based
[19] = system: HOP-62; assay: Growth inhibition of human HOP62 cells incubated for 48 hrs by sulforhodamine B assay; type: functional, cell-based
[20] = system: NCI-H460; assay: Growth inhibition of human NCI-H460 cells incubated for 48 hrs by sulforhodamine B assay; type: functional, cell-based
[21] = system: SNB-19; assay: Growth inhibition of human SNB19 cells incubated for 48 hrs by sulforhodamine B assay; type: functional, cell-based
[22] = system: IGROV-1; assay: Growth inhibition of human IGROV1 cells incubated for 48 hrs by sulforhodamine B assay; type: functional, cell-based
[23] = system: OVCAR-5; assay: Growth inhibition of human OVCAR5 cells incubated for 48 hrs by sulforhodamine B assay; type: functional, cell-based
[24] = system: SK-OV-3; assay: Growth inhibition of human SKOV3 cells incubated for 48 hrs by sulforhodamine B assay; type: functional, cell-based
[25] = system: CAKI-1; assay: Growth inhibition of human Caki1 cells incubated for 48 hrs by sulforhodamine B assay; type: functional, cell-based
[26] = system: RXF 393; assay: Growth inhibition of human RXF393 cells incubated for 48 hrs by sulforhodamine B assay; type: functional, cell-based
[27] = system: UO-31; assay: Growth inhibition of human UO31 cells incubated for 48 hrs by sulforhodamine B assay; type: functional, cell-based; method in brief: as §3

Compound: CN1CCN(CCO/N=C2/C(=C3/C(=O)Nc4ccccc43)Nc3ccccc32)CC1
- inhibition [1]: inactive
- inhibition [2]: inactive
- inhibition [3]: inactive
- inhibition [4]: inactive
- inhibition [5]: inactive
- inhibition [6]: inactive
- Activity [7]: 30%
- inhibition [8]: inactive
- inhibition [9]: inactive
- inhibition [10]: Active
- inhibition [11]: Dose-dependent effect
- inhibition [12]: Dose-dependent effect
- Activity [13]: Active
- growth inhibition (GI) [14]: Active
- growth inhibition (GI) [15]: Active
- growth inhibition (GI) [16]: Active
- growth inhibition (GI) [17]: Active
- growth inhibition (GI) [18]: Active
- growth inhibition (GI) [19]: Active
- growth inhibition (GI) [20]: Active
- growth inhibition (GI) [21]: Active
- growth inhibition (GI) [22]: Active
- growth inhibition (GI) [23]: Active
- growth inhibition (GI) [24]: Active
- growth inhibition (GI) [25]: Active
- growth inhibition (GI) [26]: Active
- growth inhibition (GI) [27]: Active
